Laboratory results taken from ChEMBL document CHEMBL4177755, “Combating Drug-Resistant Fungi with Novel Imperfectly Amphipathic Palindromic Peptides” (J Med Chem, 2018).

What was measured:
Candida albicans [1] = assay: Fungicidal activity against Candida albicans cgmcc 2.2086 after 96 hrs; assay type: functional; conditions: cgmcc 2.2086, 96 h, read-out: MFC99.9
Summary of the method: (§1)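 After the 48 h, 28 °C broth microdilution in MOPS-buffered RPMI 1640 (inoculum (0.5−1) × 10^3 CFU/mL), 50 μL from each well was plated on YM agar for a further 48 h at 28 °C. MFC is the lowest concentration killing at least 99.9% of cells. Triplicate, three biological replicates.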

Escherichia coli [2] = assay: Antibacterial activity against Escherichia coli ATCC 25922 after 18 hrs in presence of NH4Cl by broth dilution method; assay type: functional; conditions: ATCC 25922, 18 h
Candida albicans [3] = assay: Antifungal activity against Candida albicans cgmcc 2.2086 in presence of NaCl by broth dilution method; assay type: functional
Salmonella typhimurium = assay: Antibacterial activity against Salmonella typhimurium ATCC 14028 after 24 hrs; assay type: functional, Salmonella enterica subsp. enterica serovar Typhimurium; conditions: Salmonella enterica, ATCC 14028, 24 h
Summary of the method: (§2)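 Broth microdilution. Mid-log bacteria in MHB at a final (0.5−1) × 10^5 CFU/mL were mixed with equal volumes of peptide serially diluted in 0.2% BSA. Plates were incubated 24 h at 37 °C and read at A492. MIC is the lowest concentration inhibiting 95% of growth. Each test was repeated at least 3 times.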

Candida albicans [4] = assay: Antifungal activity against Candida albicans 58288 after 48 hrs by broth microdilution method; assay type: functional; conditions: Candida albicans, 58288, 48 h
Summary of the method: (§3)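 Modified CLSI M27-A2 broth microdilution. Yeast at (0.5−1) × 10^3 CFU/mL in MOPS-buffered RPMI 1640 was mixed 1:1 with peptide serially diluted in 0.2% BSA and incubated 48 h at 28 °C. Absorbance was read at 492 nm; MIC is the lowest concentration inhibiting 95% of growth. Triplicate, three biological replicates.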

Staphylococcus aureus [5] = assay: Bactericidal activity against Staphylococcus aureus ATCC 29213; assay type: functional; conditions: read-out: MBC99.9
Summary of the method: (§4)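 Wells from the 24 h, 37 °C MHB microdilution plates (bacteria at a final (0.5−1) × 10^5 CFU/mL; peptide diluted in 0.2% BSA) were plated on agar and incubated overnight. MBC is the lowest concentration killing >99.9% of cells. Each test was reproduced at least 3 times.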

Staphylococcus aureus [6] = assay: Bactericidal activity against methicillin-resistant Staphylococcus aureus ATCC 4330; assay type: functional; conditions: read-out: MBC99.9
Summary of the method: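 Bacteria at (0.5−1) × 10^5 CFU/mL in MHB were exposed to serially diluted peptide (0.2% BSA) for 24 h at 37 °C, then 50 μL aliquots were plated on agar overnight. MBC is the lowest concentration killing >99.9% of cells. At least 3 repeats.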

Escherichia coli [7] = assay: Antibacterial activity against Escherichia coli ATCC 25922 after 18 hrs in presence of CaCl2 by broth dilution method; assay type: functional; conditions: ATCC 25922, 18 h
Pichia kudriavzevii = assay: Fungicidal activity against Candida krusei cgmcc 2.1857 after 96 hrs; assay type: functional; conditions: cgmcc 2.1857, 96 h, read-out: MFC99.9
Summary of the method: (§5)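 Wells from the 48 h, 28 °C RPMI 1640/MOPS microdilution plates were plated on YM agar and incubated a further 48 h at 28 °C. MFC is the lowest concentration killing at least 99.9% of cells. Run in triplicate with three biological replicates.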

Staphylococcus aureus [8] = assay: Antibacterial activity against methicillin-resistant Staphylococcus aureus ATCC 4330 after 24 hrs; assay type: functional; conditions: ATCC 4330, 24 h
Summary of the method: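 Modified NCCLS broth microdilution. Mid-log bacteria at (0.5−1) × 10^5 CFU/mL in MHB were mixed 1:1 with peptide serially diluted in 0.2% BSA and incubated 24 h at 37 °C. Absorbance was read at 492 nm; MIC is the lowest concentration inhibiting 95% of growth. At least 3 repeats.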

Candida albicans [9] = assay: Antifungal activity against Candida albicans isolated from alveolar fluid after 48 hrs by broth microdilution method; assay type: functional; summary of the method: as §3
Escherichia coli [10] = assay: Antibacterial activity against Escherichia coli 1005 after 24 hrs; assay type: functional; conditions: Escherichia coli, 1005, 24 h; summary of the method: as §2
Candida albicans [11] = assay: Antifungal activity against Candida albicans SP3876 after 48 hrs by broth microdilution method; assay type: functional; conditions: SP3876, 48 h; summary of the method: as §3
Escherichia coli [12] = assay: Bactericidal activity against Escherichia coli 1005; assay type: functional; conditions: read-out: MBC99.9; summary of the method: as §4
Candida albicans [13] = assay: Antifungal activity against Candida albicans cgmcc 2.2086 in presence of ZnCl2 by broth dilution method; assay type: functional
Candida albicans [14] = assay: Antifungal activity against Candida albicans 14936 after 48 hrs by broth microdilution method; assay type: functional; conditions: Candida albicans, 14936, 48 h; summary of the method: as §3
Candida albicans [15] = assay: Fungicidal activity against Candida albicans SP3902 after 96 hrs; assay type: functional; conditions: SP3902, 96 h, read-out: MFC99.9; summary of the method: as §1
Escherichia coli [16] = assay: Antibacterial activity against Escherichia coli ATCC 25922 after 18 hrs in presence of ZnCl2 by broth dilution method; assay type: functional; conditions: ATCC 25922, 18 h
Staphylococcus aureus [17] = assay: Bactericidal activity against Staphylococcus aureus ATCC 25923; assay type: functional; conditions: read-out: MBC99.9; summary of the method: as §4
Candida albicans [18] = assay: Fungicidal activity against Candida albicans isolated from alveolar fluid after 96 hrs; assay type: functional; conditions: read-out: MFC99.9; summary of the method: as §1
[19] = Cytotoxicity against HEK293T cells assessed as cell viability at 2 to 64 uM after 24 hrs by MTT assay relative to control; assay type: cell-based, HEK-293T; conditions: human, read-out: Activity
Summary of the method: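 MTT viability assay. RAW264.7 or HEK293T cells at (1.0−2.0) × 10^5 per well were exposed to a peptide concentration series for 24 h at 37 °C in 5% CO2. MTT was then added at 0.5 mg/mL final for 4 h; formazan was dissolved in DMSO and read at 570 nm. Results average three independent trials.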

Candida albicans [20] = assay: Antifungal activity against Candida albicans cgmcc 2.2086 in presence of CaCl2 by broth dilution method; assay type: functional
Erythrocyte = assay: Hemolytic activity in human RBC after 1 hr; assay type: ADME, cell-based
Summary of the method: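 Fresh human erythrocytes, diluted 10-fold in PBS pH 7.4, were mixed with equal volumes of peptide and held 1 h at 37 °C. After centrifugation at 1000g, supernatant hemoglobin was read at 576 nm. PBS set 0% and 0.1% Triton X-100 set 100% lysis. MHC is the concentration causing 10% hemolysis. At least three experiments were run, each in technical triplicate.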

Candida albicans [21] = assay: Fungicidal activity against Candida albicans SP3876 after 96 hrs; assay type: functional; conditions: SP3876, 96 h, read-out: MFC99.9; summary of the method: as §1
Candida albicans [22] = assay: Fungicidal activity against fluconazole-resistant Candida albicans 56452 after 96 hrs; assay type: functional; conditions: Candida albicans, 56452, 96 h; read-out: MFC99.9; summary of the method: as §1
Candida albicans [23] = assay: Fungicidal activity against Candida albicans 58288 after 96 hrs; assay type: functional; conditions: Candida albicans, 58288, 96 h; read-out: MFC99.9; summary of the method: as §1
Escherichia coli [24] = assay: Antibacterial activity against Escherichia coli ATCC 25922 after 24 hrs; assay type: functional; conditions: ATCC 25922, 24 h; summary of the method: as §2
Candida albicans [25] = assay: Antifungal activity against Candida albicans cgmcc 2.2086 in presence of MgCl2 by broth dilution method; assay type: functional
Candida albicans [26] = assay: Fungicidal activity against Candida albicans SP3903 after 96 hrs; assay type: functional; conditions: SP3903, 96 h, read-out: MFC99.9; summary of the method: as §1
[27] = system: Staphylococcus epidermidis; assay: Antibacterial activity against Staphylococcus epidermidis ATCC 12228 after 24 hrs; assay type: functional; conditions: ATCC 12228, 24 h; summary of the method: as §2
Candida tropicalis = assay: Fungicidal activity against Candida tropicalis cgmcc 2.1975 after 96 hrs; assay type: functional; conditions: cgmcc 2.1975, 96 h, read-out: MFC99.9; summary of the method: as §5

Substance	MFC (Candida albicans [1])	MIC (Escherichia coli [2])	MIC (Candida albicans [3])	MIC95 (Salmonella typhimurium)	MIC95 (Candida albicans [4])	MBC (Staphylococcus aureus [5])	MBC (Staphylococcus aureus [6])	MIC (Escherichia coli [7])	MFC (Pichia kudriavzevii)	MIC95 (Staphylococcus aureus [8])	MIC95 (Candida albicans [9])	MIC95 (Escherichia coli [10])	MIC95 (Candida albicans [11])	MBC (Escherichia coli [12])	MIC (Candida albicans [13])	MIC95 (Candida albicans [14])	MFC (Candida albicans [15])	MIC (Escherichia coli [16])	MBC (Staphylococcus aureus [17])	MFC (Candida albicans [18])	further results
H-RWRWWWRWR-NH2	16 µM	4 µM	16 µM	4 µM	4 µM	16 µM	2 µM	4 µM	8 µM	2 µM	8 µM	2 µM	4 µM	4 µM	8 µM	8 µM	16 µM	2 µM	8 µM	16 µM	viability at 24 h, up to 64 µM [19]: 70 to 80%; MIC (Candida albicans [20]): 32 µM; HC10 (Erythrocyte): > 128 µM; MFC (Candida albicans [21]): 4 µM; MFC (Candida albicans [22]): 4 µM; MFC (Candida albicans [23]): 8 µM; MIC95 (Escherichia coli [24]): 4 µM; MIC (Candida albicans [25]): 8 µM; MFC (Candida albicans [26]): 8 µM; MIC95 [27]: 4 µM; MFC (Candida tropicalis): 2 µM
H-RFRFFFRFR-NH2	16 µM	4 µM	32 µM	4 µM	8 µM	8 µM	4 µM	4 µM	4 µM	4 µM	8 µM	4 µM	8 µM	8 µM	8 µM	8 µM	4 µM	4 µM	8 µM	16 µM	viability at 24 h, up to 64 µM [19]: 70 to 80%; MIC (Candida albicans [20]): 64 µM; HC10 (Erythrocyte): > 128 µM; MFC (Candida albicans [21]): 8 µM; MFC (Candida albicans [22]): 4 µM; MFC (Candida albicans [23]): 16 µM; MIC95 (Escherichia coli [24]): 4 µM; MIC (Candida albicans [25]): 16 µM; MFC (Candida albicans [26]): 4 µM; MIC95 [27]: 4 µM; MFC (Candida tropicalis): 4 µM
H-RRIRIIIRIRR-NH2	2 µM	4 µM	4 µM	4 µM	2 µM	8 µM	4 µM	8 µM	2 µM	4 µM	2 µM	4 µM	1 µM	4 µM	2 µM	2 µM	2 µM	4 µM	8 µM	4 µM	viability at 24 h, up to 64 µM [19]: > 85%; MIC (Candida albicans [20]): 4 µM; HC10 (Erythrocyte): > 128 µM; MFC (Candida albicans [21]): 1 µM; MFC (Candida albicans [22]): 1 µM; MFC (Candida albicans [23]): 2 µM; MIC95 (Escherichia coli [24]): 4 µM; MIC (Candida albicans [25]): 2 µM; MFC (Candida albicans [26]): 1 µM; MIC95 [27]: 4 µM; MFC (Candida tropicalis): 2 µM
